Only some compounds are listed: those with a hit (about 2% of all), similar ones and a draw of the others.
mABHD4 FP: ABHD4 (mouse) inhibition, primary FP screen | Q8VD66 | purified mABHD4, FP-Rh probe fluorescence polarization | inhibition, % at 8.92 µM | 0.54% of 370,000 active;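 active = inhibition exceeding the mean over every tested compound plus 3 SD, cut at about 30% in these data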
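assay system = mABHD4 protein | compound dosing = single nominal dose of 8.92 µM, 0.89% DMSO final | read-out basis = percent inhibition of probe binding, normalized to plate controls | schedule = Enzyme–compound pre-incubation 45 min, then probe 60 min, both 25 °C | detection = fluorescence polarization, excitation 525 nm, emission 598 nm, BODIPY TMR filters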
PAD4 inh: inhibitors of human PAD4 | inhibition, % at 6.36 µM | 0.41% of 330,000 active | recombinant PAD4, RCA probe fluorescence polarization;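 active = percent inhibition above a cutoff equal to the mean of all tested compounds plus 3 SD, cut at about 15% in these data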
Target sequence (Q9UM07 whole entry, looked up): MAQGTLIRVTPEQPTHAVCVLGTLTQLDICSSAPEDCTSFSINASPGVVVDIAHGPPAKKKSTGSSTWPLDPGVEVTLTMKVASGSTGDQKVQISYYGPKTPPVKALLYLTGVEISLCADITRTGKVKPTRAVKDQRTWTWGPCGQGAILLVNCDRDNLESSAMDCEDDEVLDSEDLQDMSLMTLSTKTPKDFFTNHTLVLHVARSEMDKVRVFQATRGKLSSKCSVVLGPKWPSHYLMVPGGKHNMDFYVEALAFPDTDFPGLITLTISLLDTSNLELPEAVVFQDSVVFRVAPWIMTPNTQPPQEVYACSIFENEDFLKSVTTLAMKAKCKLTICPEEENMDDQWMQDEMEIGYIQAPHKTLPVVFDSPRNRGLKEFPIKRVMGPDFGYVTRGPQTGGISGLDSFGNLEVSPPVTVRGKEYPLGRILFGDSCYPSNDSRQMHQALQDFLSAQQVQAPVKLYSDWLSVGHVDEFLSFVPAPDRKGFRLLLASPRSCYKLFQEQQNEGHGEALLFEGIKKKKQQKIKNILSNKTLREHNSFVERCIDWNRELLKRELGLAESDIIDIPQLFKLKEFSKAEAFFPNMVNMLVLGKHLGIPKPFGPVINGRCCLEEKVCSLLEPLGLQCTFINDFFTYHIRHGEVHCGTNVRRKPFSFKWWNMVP
TCR CD3 inh: blocks the human TCR-CD3 interaction | TAMRA-labeled TCR probe fluorescence, biochemical | inhibition, % at 9.4 µM | 0.37% of 360,000 active; in the data active = inhibition above about 19%;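 note: recombinant mutant TCR 2C K166C tagged with TAMRA read by polarization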
TDP2 inh: blocks human TDP2 phosphodiesterase activity | O95551 | recombinant TDP2, T5PNP hydrolysis, p-nitrophenol absorbance 415 nm | inhibition, % at 12.8 µM | 0.34% of 370,000 active;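 active = inhibition above the mean of all tested compounds plus 3 SD, set per campaign, cut at about 25% in these data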
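Assay system: Recombinant human TDP2 | Quantity: 120 nM TDP2 per well | Incubation: 2 h at 37 °C | Signal: Epi absorbance | Evaluation: Percent inhibition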
HTRA1 inh: inhibitors of human serine peptidase HTRA1; Q92743; recombinant HTRA1, FP-rhodamine activity-based probe, fluorescence polarization; inhibition, % at 5.96 µM; 0.5% of 340,000 active; in the data active = inhibition above about 36%
SIAE primary: blocks human sialic acid acetylesterase; SIAE FP-Rh probe binding, fluorescence polarization; Q9HAT2; 0.69% of 370,000 active; inhibition, % at 9.66 µM;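 active = inhibition above a cutoff: mean of compounds within the control limits plus 3 SD of those, cut at about 17% in these data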
HTRA1 inh conf: HTRA1 (human) inhibition, confirmation; shares compounds with HTRA1 inh; recombinant HTRA1, FP-rhodamine activity-based probe, fluorescence polarization; inhibition, % at 5.96 µM; 66% of 1,600 active; AID 540248;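 active = mean inhibition over three repeats above a set limit taken from the earlier primary screen, cut at about 37% in these data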;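 note: inhibitors block probe binding so polarization drops and inhibition rises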
Numbers stand for hits; n = inactive; x = no result shown.

SMILES | mABHD4 FP | PAD4 inh | TCR CD3 inh | TDP2 inh | HTRA1 inh | SIAE primary | HTRA1 inh conf
CCN(CC)C(=O)c1ccc(-c2nnc(Nc3ccc(O)cc3)c3ccccc23)cc1 | n | n | n | n | 41 | n | n
O=C(Nc1csnn1)OCc1ccccc1 | n | x | n | n | n | n | x
CCOc1ccccc1/C=C/c1nc2ccccc2[nH]c1=O | n | x | n | n | 40 | n | n
CCN(C)C1CN(Cc2cn(Cc3ccc(Cl)cc3)nn2)S(=O)(=O)C1 (centres undefined) | n | x | n | n | x | n | x
CCN(CC(=O)Nc1c(F)cccc1F)C(=O)c1ccc(Cl)c(S(=O)(=O)N2CCCC2)c1 | n | n | n | n | n | n | x
NC(=Nc1nc(-c2ccccn2)cc2ccccc12)c1ccccn1 | n | x | n | n | 69 | n | 78
CC(C)(C)c1ccc(OCc2ccc(C(=O)N/N=C/c3ccc(O)c(O)c3)cc2)cc1 | n | n | n | n | 45 | n | 81
Cc1ccc(N(Cc2cc3ccc(C)cc3[nH]c2=O)S(=O)(=O)c2ccccc2)cc1 | n | n | n | n | n | n | x
Cc1cccc(N2CCN(c3ccc(NC(=O)/C=C(/C(=O)O)c4ccccc4)cc3)CC2)c1 | n | n | n | n | 49 | n | 41
Cc1ccc(Nc2c(-c3ccccn3)nc3cc(C)ccn23)cc1 | n | n | n | n | 44 | n | 61
COc1ccc2sc(-c3ccc(N(C)C)cc3)c(C#CCCO)c2c1 | n | n | n | n | 37 | n | n
COc1ccc(NC(=O)CSc2nnc(-c3cccnc3)s2)cc1 | n | n | n | n | n | n | x
O=C(COC(=O)c1ccc([N+](=O)[O-])s1)Nc1ncc(C(F)(F)F)cc1Cl | n | n | n | n | 38 | n | 63
Oc1ccc(N=Nc2c(O)ccc3ccccc23)cc1 | n | n | n | n | 63 | n | 43
O=C(NCc1ccc(Cl)cc1)C1CCCN(c2ncccn2)C1 (centres undefined) | n | x | x | n | x | n | x
O=C(NC(=S)NNC(=O)c1ccccc1O)c1cccs1 | n | n | n | n | 56 | n | 54
c1ccc(Nc2cccc(Nc3ccccc3)n2)cc1 | n | n | n | n | n | n | x
c1ccc(-c2nc3cc4ccccc4cc3[nH]2)nc1 | n | n | n | n | 55 | n | 60
Cc1ccc(C(=O)Nc2cccc(C(F)(F)F)c2)cc1NC(=O)c1c[nH]c2cc(C(F)(F)F)ccc2c1=O | n | n | n | n | n | n | x
COc1cccc(/C=N/NC(=O)c2nc(-c3ccccc3)cc(-c3ccccc3)n2)c1O | n | n | n | n | 43 | n | 57
N#C/C(=C/c1cc(Cl)c(O)c(Cl)c1)C(=O)N1CCCCC1 | n | n | n | n | n | n | x
Cc1ccc(NC(=O)C2CCCN(c3nnc(-n4cccc4)s3)C2)c(C)c1 (centres undefined) | n | x | x | n | x | n | x
Cc1cc2cc(CNC(=S)Nc3ccc(OC(F)(F)F)cc3)ccc2n1C | n | n | n | n | 41 | n | n
C=C(C)CNC(=S)NN=C1c2ccccc2-c2ccccc21 | x | n | x | x | n | x | x
Cc1oc2c(CN3CCCCC3C)c(O)ccc2c(=O)c1-c1ccccc1 (centres undefined) | n | n | n | n | n | n | x
SMILES | mABHD4 FP | PAD4 inh | TCR CD3 inh | TDP2 inh | HTRA1 inh | SIAE primary | HTRA1 inh conf
Cc1c(NC(=O)C2CCCN(S(=O)(=O)c3ccc(Br)s3)C2)c(=O)n(-c2ccccc2)n1C (centres undefined) | n | x | x | n | x | n | x
O=C(Nc1cccc(Cl)c1)O[C@@H]1CC[C@@]23CCCN2C(=O)CCC[C@H]3C1 | n | x | x | n | x | n | x
COc1ccc([C@H]2C[C@@H](n3cc(C4CC4)nn3)[C@H](O)CN2CC2CCCCC2)cc1 | n | x | n | n | n | n | x
CCCCNC(=O)c1onc(CSc2ccccn2)c1C(=O)NCCCC | n | n | n | n | n | n | x
COc1cccc(/C=N/NC(=O)c2c(C)nc3ccc(Br)cn23)c1O | x | n | x | x | 54 | x | 52
CC(=O)N1CCN(c2ccc(NC(=O)c3cccc(C)c3)cc2)CC1 | n | n | n | n | n | n | x
N/C(Cc1cccc2ccccc12)=N\OC(=O)c1ccc2c(c1)OCO2 | n | n | n | n | 43 | n | n
COc1cccc(/C=N/NC(=O)N/N=C/c2cccc(OC)c2O)c1O | n | n | n | n | 60 | n | 85
COc1ccc(C(=O)C(=NN)c2ccccc2)cc1 | n | x | n | n | n | n | x
CC(=NNc1nc2ccccc2s1)c1ccncn1 | n | x | n | n | 48 | n | n
CC1(C)CC(=O)C2=C(C1)N=C1c3ccccc3C(=O)C1C2c1ccc(Cl)cc1 (centres undefined) | n | n | n | n | 52 | n | 51
Nc1cc([N+](=O)[O-])cc2oc(-c3ccccc3)cc12 | n | n | n | n | 45 | n | 38
COC(=O)CCC(=O)OC1(C)C(=O)C2=CN(Cc3ccccc3)C(c3ccc(OC)cc3)=CC2=C(Br)C1=O (centres undefined) | n | n | n | n | 60 | n | 63
O=c1c2ccccc2[nH]c(=S)n1CCCN1CCOCC1 | n | n | n | n | n | n | x
CC1CC(C)CN(C(=O)COC(=O)CN2C(=O)c3ccccc3C2=O)C1 (centres undefined) | n | n | n | n | n | n | x
Cc1ccccc1C(=O)N1CCC(n2nccc2NC(=O)CCOc2ccccc2)CC1 | n | n | n | n | n | n | x
COc1ccccc1N1CCN(S(=O)(=O)c2ccc3nc(-c4ccccc4)[nH]c3c2)CC1 | n | n | n | n | n | n | x
COc1ccccc1N1CCN(C(=O)c2ccc3nc(-c4ccco4)c(-c4ccco4)nc3c2)CC1 | n | n | n | n | n | n | x
O=C1c2ccccc2-c2onc3ccc(Oc4ccccc4)c1c23 | n | n | n | n | 39 | n | n
COC(=O)C1=C(C)NC(=O)/C1=C\c1cc(C)n(-c2cc(C)cc(C)c2)c1C | n | n | n | n | 53 | n | n
CCN(CC)c1ccc(C=Nc2ccc(N(C)C)cc2)c(O)c1 | n | n | n | n | 38 | n | n
Cc1ccc(/C=C2/SC(=O)NC2=S)o1 | x | x | x | x | 40 | x | n
c1ccc(N=Nc2ccc3cccccc2-3)cc1 | n | n | n | n | 53 | n | 64

High-throughput results as filed in PubChem.
